Laboratory results taken from ChEMBL document CHEMBL5143609, “Enigmazole C: A Cytotoxic Macrocyclic Lactone and Its Ring-Opened Derivatives from a New Species of Homophymia Sponge” (2022).

Legend:
Format in all cases: functional
Conditions in all cases: for CC50: read-out: LC50 (the source's name)
[1] = system: A549; experiment: Cytotoxicity against human A549 cells
Outline: (§1)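 Cell-growth inhibition was tested in human tumor lines: A-549 lung carcinoma, HT-29 colorectal carcinoma, MDA-MB-231 breast adenocarcinoma and PSN-1 pancreatic adenocarcinoma. GI50 is the concentration giving 50% inhibition of cell growth, calculated by a literature procedure. TGI and LC50 endpoints were also reported.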

[2] = system: HT-29; experiment: Cytotoxicity against human HT-29 cells; outline: as §1
[3] = system: MDA-MB-231; experiment: Cytotoxicity against human MDA-MB-231 cells; outline: as §1
[4] = system: PSN1; experiment: Cytotoxicity against human PSN1 cells; outline: as §1

Structure (SMILES) | GI50 [1] [µM] | TGI [1] [µM] | CC50 [1] [µM] | GI50 [2] [µM] | TGI [2] [µM] | CC50 [2] [µM] | GI50 [3] [µM] | TGI [3] [µM] | CC50 [3] [µM] | GI50 [4] [µM] | TGI [4] [µM] | CC50 [4] [µM]
C=C(C[C@@H](C)C[C@@H]1CC(=O)C=C(/C=C/CC[C@H](C)C(=O)O)O1)C[C@H](O)c1coc(/C=C(/C)[C@@H](C)OC)n1 | 1.4 | > 19 | > 19 | 1 | 3.7 | > 19 | 4.1 | > 19 | > 19 | 1.1 | > 19 | > 19
C=C1CC(C)CC2CC(=O)C=C(C[C@H](O)CC[C@H](C)C(=O)OC(c3coc(/C=C(/C)C(C)OC)n3)C1)O2 (some centres undefined) | 9.9 | > 19 | > 19 | 18 | > 19 | > 19 | > 19 | > 19 | > 19 | 8.7 | > 19 | > 19
